Like-named read-outs stand apart in the source and are kept apart here.
What was measured:
LDHB [1] = biological target: T1, LDHB (Homo sapiens, UniProt P07195); test: Differential scanning fluorimetry; format: binding
LDHA [2] = biological target: T2, LDHA (Homo sapiens, UniProt P00338); test: Differential scanning fluorimetry; format: binding
LDHB [3] = biological target: T1, LDHB; test: Binding to palmitoyl-CoA immobilized on agarose beads
In short: (§1)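 Pull-down of LDH protein on palmitoyl-CoA immobilized on agarose beads. Competition with free palmitoyl-CoA, with buffer alone or acetyl-CoA as comparators.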

LDHA [4] = biological target: T2, LDHA; test: LDH enzyme activity assay; format: biochemical; settings: for mode of LDHA inhibition: with respect to NAD and lactate; for inhibition of LDHA enzyme activity: in vitro
In short: (§2)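 LDH isoform activity measured in vitro with test metabolites (adenosine nucleotides, CoA and acyl-CoAs) over a concentration range. IC50 is derived from the inhibition curves. Mode of inhibition is assessed against NAD and lactate.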

LDHA [5] = biological target: T2, LDHA; test: Binding to palmitoyl-CoA immobilized on agarose beads
In short: as §1

LDHB [6] = biological target: T1, LDHB; test: LDH enzyme activity assay; format: biochemical; settings: in vitro
In short: as §2

[7] = biological target: T3, phosphofructokinase (PFKP) (Homo sapiens, UniProt Q01813); test: MIDAS protein-metabolite interaction screen; format: binding; settings: significant PMI Q < 0.01
T3 sequence (Q01813 1-784): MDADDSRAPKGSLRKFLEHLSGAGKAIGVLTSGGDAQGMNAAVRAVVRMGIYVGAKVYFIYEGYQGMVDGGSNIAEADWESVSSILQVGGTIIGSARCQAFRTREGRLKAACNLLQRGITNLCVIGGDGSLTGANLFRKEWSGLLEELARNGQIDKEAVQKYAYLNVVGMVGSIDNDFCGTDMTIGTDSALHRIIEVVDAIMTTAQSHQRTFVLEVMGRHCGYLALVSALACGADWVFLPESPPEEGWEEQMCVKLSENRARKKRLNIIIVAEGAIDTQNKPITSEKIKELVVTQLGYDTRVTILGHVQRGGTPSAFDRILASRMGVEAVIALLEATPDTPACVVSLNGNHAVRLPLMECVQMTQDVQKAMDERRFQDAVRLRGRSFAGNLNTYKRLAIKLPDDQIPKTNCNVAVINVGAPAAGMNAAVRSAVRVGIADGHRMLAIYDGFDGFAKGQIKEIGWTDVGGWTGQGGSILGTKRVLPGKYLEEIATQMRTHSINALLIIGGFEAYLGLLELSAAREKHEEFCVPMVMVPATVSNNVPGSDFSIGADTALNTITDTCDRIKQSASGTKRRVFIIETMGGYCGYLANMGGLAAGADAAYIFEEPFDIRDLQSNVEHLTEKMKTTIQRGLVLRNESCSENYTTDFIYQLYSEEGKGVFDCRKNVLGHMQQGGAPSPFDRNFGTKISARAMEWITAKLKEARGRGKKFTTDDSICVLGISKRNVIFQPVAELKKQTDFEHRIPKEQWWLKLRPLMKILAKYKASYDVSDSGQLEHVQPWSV
In short: (§3)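 Purified protein is separated from a defined metabolite library by a semipermeable dialysis membrane that passes metabolites but not protein, then incubated to relative equilibrium. Protein is denatured and removed. Metabolites in both chambers are quantified by flow injection analysis–MS, with methods optimized for each pool. The between-chamber fold change is normalized and corrected for nonspecific interactions.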

PKM2 = PKM2 (Homo sapiens, UniProt P14618); test: MIDAS protein-metabolite interaction screen; format: binding; settings: significant PMI Q < 0.01
Chain of PKM2 (P14618 whole entry): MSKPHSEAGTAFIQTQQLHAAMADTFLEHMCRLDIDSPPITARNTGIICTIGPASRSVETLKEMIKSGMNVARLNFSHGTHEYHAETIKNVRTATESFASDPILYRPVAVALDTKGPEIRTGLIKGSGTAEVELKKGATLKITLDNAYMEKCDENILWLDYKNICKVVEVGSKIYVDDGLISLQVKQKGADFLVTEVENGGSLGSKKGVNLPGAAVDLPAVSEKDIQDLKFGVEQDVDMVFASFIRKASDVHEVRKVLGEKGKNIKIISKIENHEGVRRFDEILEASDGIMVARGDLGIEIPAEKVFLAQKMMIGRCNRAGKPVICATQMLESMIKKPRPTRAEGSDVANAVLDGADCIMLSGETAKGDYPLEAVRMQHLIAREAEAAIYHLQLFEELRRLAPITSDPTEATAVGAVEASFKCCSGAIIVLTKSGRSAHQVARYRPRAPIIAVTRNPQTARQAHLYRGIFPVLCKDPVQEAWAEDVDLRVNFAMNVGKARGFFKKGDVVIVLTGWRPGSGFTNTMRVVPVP
In short: as §3

[8] = biological target: glucose-6-phosphate isomerase (GPI) (Homo sapiens, UniProt P06744); test: MIDAS protein-metabolite interaction screen; format: binding; settings: significant PMI Q < 0.01
In short: as §3

ENO2 [9] = biological target: T4, ENO2 (Homo sapiens, UniProt P09104); test: Differential scanning fluorimetry; format: binding
T4 sequence (P09104 whole entry): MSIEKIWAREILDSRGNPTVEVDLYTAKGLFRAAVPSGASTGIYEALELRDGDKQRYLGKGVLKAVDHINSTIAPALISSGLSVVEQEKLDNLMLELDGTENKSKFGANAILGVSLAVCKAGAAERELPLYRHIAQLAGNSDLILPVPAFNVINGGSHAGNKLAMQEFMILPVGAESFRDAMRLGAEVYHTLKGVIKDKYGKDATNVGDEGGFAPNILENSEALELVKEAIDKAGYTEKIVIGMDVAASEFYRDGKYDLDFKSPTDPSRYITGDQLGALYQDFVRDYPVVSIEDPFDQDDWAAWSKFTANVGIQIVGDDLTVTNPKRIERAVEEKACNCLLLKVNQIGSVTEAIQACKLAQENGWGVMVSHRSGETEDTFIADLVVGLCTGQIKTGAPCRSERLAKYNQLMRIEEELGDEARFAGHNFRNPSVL

ENO2 [10] = biological target: T4, ENO2; test: MIDAS protein-metabolite interaction screen; format: binding; settings: significant PMI Q < 0.01
In short: as §3

enolase = test: In vitro enolase activity; format: biochemical, human
ENO1 [11] = biological target: T5, ENO1 (Homo sapiens, UniProt P06733); test: MIDAS protein-metabolite interaction screen; format: binding; settings: significant PMI Q < 0.01
T5 sequence (P06733 whole entry): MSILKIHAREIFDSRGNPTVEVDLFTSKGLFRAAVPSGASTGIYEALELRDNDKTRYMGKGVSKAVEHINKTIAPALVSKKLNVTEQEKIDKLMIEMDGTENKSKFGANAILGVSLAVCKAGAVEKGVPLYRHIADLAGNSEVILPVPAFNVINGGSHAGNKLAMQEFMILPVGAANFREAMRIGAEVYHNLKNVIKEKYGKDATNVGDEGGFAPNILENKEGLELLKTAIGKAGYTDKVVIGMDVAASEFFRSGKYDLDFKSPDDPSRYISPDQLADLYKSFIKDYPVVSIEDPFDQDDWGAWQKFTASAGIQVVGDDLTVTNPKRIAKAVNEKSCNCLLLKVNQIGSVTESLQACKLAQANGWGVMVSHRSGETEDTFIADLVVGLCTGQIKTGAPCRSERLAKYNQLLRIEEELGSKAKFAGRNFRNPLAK
In short: as §3

ENO1 [12] = biological target: T5, ENO1; test: Differential scanning fluorimetry; format: binding
fumarase [13] = biological target: T6, fumarase (Homo sapiens, UniProt P07954); test: Differential scanning fluorimetry; format: binding
T6 sequence (P07954 45-510): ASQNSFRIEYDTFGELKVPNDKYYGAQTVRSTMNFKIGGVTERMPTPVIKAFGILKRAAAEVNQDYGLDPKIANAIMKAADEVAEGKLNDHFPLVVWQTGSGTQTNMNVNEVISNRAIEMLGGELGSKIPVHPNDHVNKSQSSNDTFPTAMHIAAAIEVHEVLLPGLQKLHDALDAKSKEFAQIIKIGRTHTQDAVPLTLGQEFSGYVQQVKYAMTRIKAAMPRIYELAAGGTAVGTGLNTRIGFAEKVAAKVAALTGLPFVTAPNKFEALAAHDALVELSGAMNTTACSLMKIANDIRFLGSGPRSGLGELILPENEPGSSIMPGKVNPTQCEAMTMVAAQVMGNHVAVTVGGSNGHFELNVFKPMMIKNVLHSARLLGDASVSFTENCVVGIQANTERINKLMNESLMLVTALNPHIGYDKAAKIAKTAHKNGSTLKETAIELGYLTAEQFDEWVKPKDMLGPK

fumarase [14] = biological target: T6, fumarase; test: Fumarase kinetic assays; format: biochemical
fumarase (FH) = biological target: T7, fumarase (FH) (Homo sapiens, UniProt P07954); test: MIDAS protein-metabolite interaction screen; format: binding; settings: significant PMI Q < 0.01
T7 sequence (P07954 45-510): T6 sequence (P07954 45-510)
In short: as §3

FBP1 = biological target: T8, FBP1 (Homo sapiens, UniProt P09467); test: MIDAS protein-metabolite interaction screen; format: binding; settings: significant PMI Q < 0.01
T8 sequence (P09467 1-338): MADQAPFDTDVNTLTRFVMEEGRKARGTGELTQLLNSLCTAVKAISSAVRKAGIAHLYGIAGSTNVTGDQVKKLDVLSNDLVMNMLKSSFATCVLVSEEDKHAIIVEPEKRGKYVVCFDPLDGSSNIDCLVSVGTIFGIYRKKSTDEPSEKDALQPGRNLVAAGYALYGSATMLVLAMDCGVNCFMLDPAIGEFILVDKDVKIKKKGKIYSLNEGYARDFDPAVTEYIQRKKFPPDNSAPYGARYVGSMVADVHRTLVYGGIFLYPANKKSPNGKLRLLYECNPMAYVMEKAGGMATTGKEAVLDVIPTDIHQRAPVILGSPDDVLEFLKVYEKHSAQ
In short: as §3

FBP2 = biological target: T9, FBP2 (Homo sapiens, UniProt O00757); test: MIDAS protein-metabolite interaction screen; format: binding; settings: significant PMI Q < 0.01
T9 sequence (O00757 1-339): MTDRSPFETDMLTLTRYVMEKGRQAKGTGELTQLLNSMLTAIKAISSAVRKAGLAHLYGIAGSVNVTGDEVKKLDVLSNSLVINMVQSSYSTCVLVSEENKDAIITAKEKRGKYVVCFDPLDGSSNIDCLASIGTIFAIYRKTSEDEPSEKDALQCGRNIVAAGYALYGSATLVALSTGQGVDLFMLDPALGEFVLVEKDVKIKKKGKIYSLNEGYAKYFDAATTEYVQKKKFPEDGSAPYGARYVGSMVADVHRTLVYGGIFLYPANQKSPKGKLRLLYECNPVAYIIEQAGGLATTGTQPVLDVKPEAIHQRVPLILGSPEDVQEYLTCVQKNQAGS
In short: as §3

T1 sequence (P07195 whole entry): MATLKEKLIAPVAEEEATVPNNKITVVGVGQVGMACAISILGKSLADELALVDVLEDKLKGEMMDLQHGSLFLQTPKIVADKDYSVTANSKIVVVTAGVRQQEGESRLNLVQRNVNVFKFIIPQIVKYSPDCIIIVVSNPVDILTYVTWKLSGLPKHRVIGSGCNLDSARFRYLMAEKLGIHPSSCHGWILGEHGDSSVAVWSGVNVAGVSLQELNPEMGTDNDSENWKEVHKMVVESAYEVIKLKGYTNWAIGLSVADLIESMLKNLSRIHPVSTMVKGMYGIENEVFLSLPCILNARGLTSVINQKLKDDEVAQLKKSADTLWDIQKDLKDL

`CCCCCCCCCCCCCCCC(=O)SCCNC(=O)CCNC(=O)[C@H](O)C(C)(C)COP(=O)(O)OP(=O)(O)OC[C@H]1O[C@@H](n2cnc3c(N)ncnc32)[C@H](O)[C@@H]1OP(=O)(O)O` [C16:0-CoA, palmitoyl-CoA] was tested, and the “protein species induced in DSF assay” value (LDHB [1]; LDHB, low-micromolar concentrations of ligand) was “thermostable species”, the “protein species induced in DSF assay” value (LDHA [2]; LDHA, low-micromolar concentrations of ligand) was “thermolabile species” and the “disruption of protein binding to immobilized palmitoyl-CoA by free competitor” value (LDHB [3]; agarose beads) was “disrupted”. The “affinity of direct interaction” value (LDHB [3]; from DSF and bead binding) was “low-micromolar affinity”, the IC50 (LDHA [4]; LDHA enzyme activity, acyl-CoAs) was about 1 µM and the “mode of LDHA inhibition” value (LDHA [4]) was “noncompetitive”. For the same compound, the “disruption of protein binding to immobilized palmitoyl-CoA by free competitor” value (LDHA [5]; agarose beads) was “disrupted” and the “affinity of direct interaction” value (LDHA [5]; from DSF and bead binding) was “low-micromolar affinity”.
With `Nc1ncnc2c1ncn2[C@@H]1O[C@H](COP(=O)(O)OP(=O)(O)OP(=O)(O)O)[C@@H](O)[C@H]1O` [ATP, adenosine triphosphate] the Kd (LDHB [1]) was 697 µM, the Kd (LDHA [2]) was 636 µM and the “mode of LDHA inhibition” value (LDHA [4]) was “competitive”. For the same compound, the “inhibition of LDHB enzyme activity” value (LDHB [6]) was “inhibited only the LDHA isoform”.
For `Nc1ncnc2c1ncn2[C@@H]1O[C@H](COP(=O)(O)O)[C@@H](O)[C@H]1O` [AMP, adenosine monophosphate], the “inhibition of LDHA enzyme activity” value (LDHA [4]) was “only at supraphysiological concentrations” and the “inhibition of LDHB enzyme activity” value (LDHB [6]) was “only at supraphysiological concentrations”.
In the case of `O=C(COP(=O)(O)O)[C@@H](O)[C@H](O)[C@H](O)COP(=O)(O)O` [fructose 1,6-bisphosphate], the MIDAS protein-metabolite interaction [7] is reported as “interacted”.
In the case of `O=C(CO)[C@@H](O)[C@H](O)[C@H](O)[C@H](O)COP(=O)(O)O` [sedoheptulose-7-phosphate], the MIDAS protein-metabolite interaction [7] is reported as “interacted”.
For `CN1c2c(nc(N)[nH]c2=O)NCC1CNc1ccc(C(=O)N[C@@H](CCC(=O)O)C(=O)O)cc1` (stereo partly drawn) [5-MTHF, 5-methyltetrahydrofolate], the MIDAS protein-metabolite interaction (PKM2) was “interacted”.
With `Nc1nc2c(ncn2[C@@H]2O[C@H](COP(=O)(O)OP(=O)(O)O)[C@@H](O)[C@H]2O)c(=O)[nH]1` [GDP, guanosine diphosphate] the MIDAS protein-metabolite interaction (PKM2) was “interacted”.
In the case of `O=C[C@H](O)[C@@H](O)[C@H](O)[C@H](O)COP(=O)(O)O` [glucose-6-phosphate], the MIDAS protein-metabolite interaction [8] is reported as “interacted”.
For `N[C@@H](COP(=O)(O)O)C(=O)O` [pSer, phosphoserine], the Kd (ENO2 [9]) was 1150 µM, the MIDAS protein-metabolite interaction (ENO2 [10]) was “most enriched metabolite” and the “inhibition of in vitro enolase activity” value (enolase) was “only weakly inhibited”. The MIDAS protein-metabolite interaction (ENO1 [11]) was “most enriched metabolite” and the Kd (ENO1 [12]) was 1380 µM.
`O=C(O)/C=C/C(=O)O` [fumarate] gave a Kd (fumarase [13]; read-out: apparent dissociation constant (Kd app), DSF, fumarase) of 3870 µM.
`Nc1ncnc2c1ncn2[C@@H]1O[C@H](COP(=O)(O)OP(=O)(O)O)[C@@H](O)[C@H]1O` [ADP, adenosine diphosphate] was tested, and the “inhibition of LDHA enzyme activity” value (LDHA [4]) was “only at supraphysiological concentrations” and the “inhibition of LDHB enzyme activity” value (LDHB [6]) was “only at supraphysiological concentrations”.
`NC(CP(=O)(O)O)C(=O)O` (stereo not drawn) [AP-3, 2-amino-3-phosphonopropionic acid] was tested, and the Kd (fumarase [13]) was 980 µM, the “inhibition of fumarase, mode” value (fumarase [14]) was “competitively inhibited” and the MIDAS protein-metabolite interaction (fumarase (FH)) was “putative interactor”.
`O=C(CO)[C@@H](O)[C@H](O)[C@H](O)COP(=O)(O)O` [fructose-6-phosphate] was tested, and the MIDAS protein-metabolite interaction [8] was “interacted”.
For `O=P(O)(O)OC[C@H]1O[C@H](OP(=O)(O)OP(=O)(O)O)[C@H](O)[C@@H]1O` [PRPP, 5-phospho-D-ribose 1-diphosphate], the MIDAS protein-metabolite interaction (FBP1) was “interacted” and the MIDAS protein-metabolite interaction (FBP2) was “interacted”.
`N[C@@H](Cc1cc(I)c(O)c(I)c1)C(=O)O` [3,5-diiodo-L-tyrosine] was tested, and the MIDAS protein-metabolite interaction (PKM2) was “interacted”.
`N[C@H]1C(O)O[C@H](COP(=O)(O)O)[C@@H](O)[C@@H]1O` (stereo partly drawn) [glucosamine-6-phosphate] was tested, and the MIDAS protein-metabolite interaction (FBP1) was “showed an interaction” and the MIDAS protein-metabolite interaction (FBP2) was “only FBP1 showed an interaction”.
